The target of one experiment is Cathepsin B (Bos taurus) (UniProt P07688). Put plainly: Evaluated for second-order rate constants for the inactivation of mammalian lysosomal cathepsin B.
Experiment [1] concerns the target Procathepsin L (Homo sapiens) (UniProt P07711). The experiment can be described thus: Evaluated for second-order rate constants for the inactivation of mammalian lysosomal cathepsin L.
The target of experiment [2] is T1, Papain (Carica papaya) (UniProt P00784).
T1 sequence (whole entry): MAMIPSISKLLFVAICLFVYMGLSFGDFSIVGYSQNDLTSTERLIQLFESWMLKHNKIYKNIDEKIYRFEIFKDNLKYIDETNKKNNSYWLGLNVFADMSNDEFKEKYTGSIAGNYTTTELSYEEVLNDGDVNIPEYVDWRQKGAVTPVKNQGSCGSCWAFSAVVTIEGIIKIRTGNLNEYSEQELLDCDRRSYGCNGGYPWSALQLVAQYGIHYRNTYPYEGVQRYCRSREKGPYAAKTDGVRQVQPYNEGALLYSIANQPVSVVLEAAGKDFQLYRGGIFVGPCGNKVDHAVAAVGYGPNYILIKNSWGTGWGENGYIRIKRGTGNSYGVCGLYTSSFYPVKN
The experiment can be described thus: Second-order rate constants for the inactivation of papain (vacuolar plant enzyme). Summed up:
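Papain with L-BAPA (405 nm) in 50 mM phosphate pH 6.5, 5 mM EDTA, 5 mM cysteine, or with Z-Phe-Arg-AMC in phosphate pH 6.5 with DTT, EDTA, Brij 35; 25 °C. kobs at 3–7 inhibitor concentrations, continuous or dilution assay; k2nd = ki/Ki, or from linear kobs vs [I] when unsaturated; substrate-corrected (Km 2.5 mM L-BAPA, 0.09 mM Z-Phe-Arg-AMC).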

In experiment [3] the target is T1, Papain (Carica papaya). Put plainly: Second-order rate constants for the inactivation of papain (vascular plant enzyme); no inhibition.
Experiment [4] concerns the target T1, Papain (Carica papaya). Put plainly: Second-order rate constants for the inactivation of papain at pH 4 (vascular plant enzyme). Summed up:
(§1)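 Papain (0.5 mg mL-1) with 1.4–1.5 mM L-BAPA, read at 405 nm, 25 °C. Buffers: 50 mM citrate for pH 4–6, phosphate for pH 6–8, borate for pH 8–9. kobs came from continuous or dilution assays at 3–7 inhibitor concentrations. k_i/K_i came from a hyperbolic or linear fit, corrected to zero substrate (Km 2.5 mM).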

Experiment [5] has as its target T1, Papain (Carica papaya). The experiment can be described thus: Second-order rate constants for the inactivation of papain at pH 6.5(vascular plant enzyme). Summed up:
as §1

Experiment [6] concerns the target T1, Papain (Carica papaya). Put plainly: Second-order rate constants for the inactivation of papain at pH 8(vascular plant enzyme). Put shortly: as §1
Another experiment deals with T2, Pro-cathepsin H (Homo sapiens, UniProt P09668).
T2 sequence (P09668 whole entry): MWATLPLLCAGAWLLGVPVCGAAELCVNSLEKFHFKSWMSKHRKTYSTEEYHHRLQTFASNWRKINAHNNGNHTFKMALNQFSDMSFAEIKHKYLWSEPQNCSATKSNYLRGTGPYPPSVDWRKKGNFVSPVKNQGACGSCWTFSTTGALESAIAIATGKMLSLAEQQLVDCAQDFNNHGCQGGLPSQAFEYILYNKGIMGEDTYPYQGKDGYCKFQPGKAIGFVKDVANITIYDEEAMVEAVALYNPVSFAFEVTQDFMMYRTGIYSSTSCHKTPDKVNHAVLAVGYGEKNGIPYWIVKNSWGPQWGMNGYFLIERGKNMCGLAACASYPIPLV
Put plainly: Inhibition constant for the non time dependent inhibition of cathepsin H.

Experiment [7] concerns the target T3, Calpain-2 catalytic subunit (Sus scrofa, UniProt P43367).
T3 sequence (P43367 whole entry): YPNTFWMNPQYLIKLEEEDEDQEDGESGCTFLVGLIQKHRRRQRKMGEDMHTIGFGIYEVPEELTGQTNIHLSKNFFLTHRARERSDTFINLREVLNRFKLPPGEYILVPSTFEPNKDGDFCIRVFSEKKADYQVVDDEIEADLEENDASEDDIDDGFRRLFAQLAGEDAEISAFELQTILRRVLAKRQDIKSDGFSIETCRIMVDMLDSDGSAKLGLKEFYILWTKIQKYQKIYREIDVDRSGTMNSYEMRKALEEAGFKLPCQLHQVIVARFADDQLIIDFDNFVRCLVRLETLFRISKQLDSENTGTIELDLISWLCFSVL
The experiment can be described thus: Inhibition constant for the non time dependent inhibition of Calpain 2. Summed up:
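Calpain I or II with Suc-Leu-Tyr-AMC in 50 mM Tris pH 7.5, 5 mM CaCl2, 2.5 mM EDTA, 2.5 mM DTT. Enzyme preincubated in buffer 30 min, assayed at 25 °C, fluorescence 460 nm (excitation 380 nm). Ki from Dixon plots, corrected to zero substrate with Km 0.4 mM (calpain I) or 0.22 mM (calpain II).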

Among the data in ChEMBL document CHEMBL1132578, “New peptidic cysteine protease inhibitors derived from the electrophilic alpha-amino acid aziridine-2,3-dicarboxylic acid” (J Med Chem, 1999) are ki/Ki and Ki values, retold here.

pKi: −log10 of the molar value. Calls of active or inactive are those of the source. The calls are words filed in the database; no cut-off is given here.

The term pKi denotes the negative decadic logarithm of the Ki, by convention in mol/L. Higher therefore signals a low Ki.

Sequence of Procathepsin L (Homo sapiens) (P07711 114-333 limits assumed): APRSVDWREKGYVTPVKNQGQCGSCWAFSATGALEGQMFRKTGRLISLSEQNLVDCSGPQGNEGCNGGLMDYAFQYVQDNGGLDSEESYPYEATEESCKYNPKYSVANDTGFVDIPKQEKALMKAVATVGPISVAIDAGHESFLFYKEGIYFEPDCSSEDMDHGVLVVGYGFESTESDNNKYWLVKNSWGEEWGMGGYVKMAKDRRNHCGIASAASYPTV

As to `CCOC(=O)[C@@H]1[C@@H](C(=O)OCC)N1C(=O)[C@H](Cc1ccccc1)NC(=O)[C@H](C)NC(=O)OCc1ccccc1`, the figures for the ki/Ki (at Cathepsin B (Bos taurus); in [1]; on Papain (Carica papaya) [2]) were 2.08 M⁻¹ s⁻¹, 0.483 M⁻¹ s⁻¹ and 2.95 M⁻¹ s⁻¹, respectively.
In the same order, the values of `CCOC(=O)C1C(C(=O)OCc2ccccc2)N1C(=O)[C@H](C)NC(=O)[C@H](Cc1ccccc1)NC(=O)OC(C)(C)C` (some centres undefined) are 7.38 M⁻¹ s⁻¹, 4.68 M⁻¹ s⁻¹ and 20.5 M⁻¹ s⁻¹.
For the molecule `CCOC(=O)C1C(C(=O)OCc2ccccc2)N1C(=O)CNC(=O)[C@H](CC(C)C)NC(=O)OC(C)(C)C` (some centres undefined), the ki/Ki at Cathepsin B (Bos taurus) is 4 M⁻¹ s⁻¹; in [1] it was 53.9 M⁻¹ s⁻¹; on Papain (Carica papaya) [2], 2.48 M⁻¹ s⁻¹.
On to `CCOC(=O)[C@@H]1N[C@H]1C(=O)N[C@@H](CC(C)C)C(=O)O`, for which, on Papain (Carica papaya) [2], the ki/Ki was found to be 1.05 M⁻¹ s⁻¹.
`CC[C@H](C)C(NC(=O)[C@@H]1N[C@H]1C(=O)NCC(C)C)C(=O)N1CCCC1C(=O)O` (single isomer, unassigned): the ki/Ki is 13 M⁻¹ s⁻¹ at Cathepsin B (Bos taurus) and 50 M⁻¹ s⁻¹ in experiment [1]. Also, the ki/Ki result at Papain (Carica papaya) [3] is “inactive”.
As to `CCOC(=O)[C@@H]1[C@@H](C(=O)OCC)N1C(=O)[C@H](C)NC(=O)[C@@H](Cc1ccccc1)NC(=O)OC(C)(C)C`, the figures for the ki/Ki (on Cathepsin B (Bos taurus); in experiment [1]; on Papain (Carica papaya) [2]) were 7.58 M⁻¹ s⁻¹, 7.82 M⁻¹ s⁻¹ and 22.8 M⁻¹ s⁻¹, respectively.
In the same order, the values of `CCOC(=O)[C@H]1[C@H](C(=O)OCC)N1C(=O)[C@H](Cc1ccccc1)NC(=O)C(C)NC(=O)OCc1ccccc1` (single isomer, unassigned) are 0.367 M⁻¹ s⁻¹, 0.55 M⁻¹ s⁻¹ and 0.35 M⁻¹ s⁻¹.
Consider `CCOC(=O)[C@H]1[C@H](C(=O)N[C@@H](CC(C)C)C(=O)N2CCCC2C(=O)OCc2ccccc2)N1C(=O)[C@H](Cc1ccccc1)NC(=O)OC(C)(C)C` (some centres undefined), for which the ki/Ki is 32.3 M⁻¹ s⁻¹ on Cathepsin B (Bos taurus), 98.3 M⁻¹ s⁻¹ in experiment [1] and 12.8 M⁻¹ s⁻¹ on Papain (Carica papaya) [2].
Consider `CCOC(=O)[C@@H]1[C@@H](C(=O)N[C@@H](CC(C)C)C(=O)N2CCCC2C(=O)OCc2ccccc2)N1C(=O)[C@H](Cc1ccccc1)NC(=O)OC(C)(C)C` (some centres undefined), for which the ki/Ki at Cathepsin B (Bos taurus) amounted to 7.5 M⁻¹ s⁻¹; at Papain (Carica papaya) [2] it was 5.35 M⁻¹ s⁻¹.
For the molecule `CC(C)CCNC(=O)[C@H](CC(C)C)NC(=O)[C@H]1N[C@@H]1C(=O)O`, the ki/Ki at Papain (Carica papaya) [2] was 0.167 M⁻¹ s⁻¹.
For the molecule `CCOC(=O)[C@@H]1[C@@H](C(=O)OCC)N1C(=O)CNC(=O)CNC(=O)OCc1ccccc1`, the ki/Ki at Cathepsin B (Bos taurus) came to 6.48 M⁻¹ s⁻¹; in experiment [1], 5.28 M⁻¹ s⁻¹; at Papain (Carica papaya) [2] it was 4.95 M⁻¹ s⁻¹.
As for `CCOC(=O)[C@H]1N[C@@H]1C(=O)N[C@@H](CC(C)C)C(=O)N1CCC[C@H]1C(=O)OCc1ccccc1`, the figures for the ki/Ki (on Cathepsin B (Bos taurus); in [1]; on Papain (Carica papaya) [2]) were 6.75 M⁻¹ s⁻¹, 35.7 M⁻¹ s⁻¹ and 3.78 M⁻¹ s⁻¹, respectively.
In the same order, the values of `CCOC(=O)C1C(C(=O)O)N1C(=O)[C@H](Cc1ccccc1)NC(=O)OC(C)(C)C` (some centres undefined) are 20.5 M⁻¹ s⁻¹, 3.13 M⁻¹ s⁻¹ and 8.42 M⁻¹ s⁻¹.
Consider `CCOC(=O)C1NC1C(=O)OCC` (centres undefined), for which, at Papain (Carica papaya) [4], the ki/Ki is 1.02 M⁻¹ s⁻¹.
Regarding `CCOC(=O)C1C(C(=O)OCC)N1C(=O)[C@H](CC(C)C)NC(=O)OCC1c2ccccc2-c2ccccc21` (some centres undefined), the ki/Ki in experiment [1] amounted to 1.65 M⁻¹ s⁻¹; on Papain (Carica papaya) [2], 1.08 M⁻¹ s⁻¹.
As to `CCOC(=O)C1NC1C(=O)N[C@@H](CC(C)C)C(=O)OCc1ccccc1` (some centres undefined), the ki/Ki on Cathepsin B (Bos taurus) came out at 0.683 M⁻¹ s⁻¹; at Papain (Carica papaya) [5] it was 2.8 M⁻¹ s⁻¹; on Papain (Carica papaya) [6] it was 0.4 M⁻¹ s⁻¹; on Papain (Carica papaya) [4], 13.1 M⁻¹ s⁻¹; in experiment [1] it was 52.2 M⁻¹ s⁻¹; at Papain (Carica papaya) [2], 3.57 M⁻¹ s⁻¹. The pKi on Pro-cathepsin H was 3.59.
Turning to `CC(C)CCNC(=O)C(CC(C)C)NC(=O)[C@@H]1N[C@H]1C(=O)O` (single isomer, unassigned), the ki/Ki at Papain (Carica papaya) [2] was found to be 0.167 M⁻¹ s⁻¹.
The same measure, in the same setting: the value for `CCOC(=O)[C@@H]1[C@@H](C(=O)OCC)N1C(=O)[C@H](C)NC(=O)OC(C)(C)C` was 0.717 M⁻¹ s⁻¹.
As to `CCOC(=O)[C@@H]1[C@@H](C(=O)N[C@@H](CC(C)C)C(=O)OCc2ccccc2)N1C(=O)[C@H](Cc1ccccc1)NC(=O)OC(C)(C)C`, the results for the ki/Ki (on Cathepsin B (Bos taurus); in experiment [1]; on Papain (Carica papaya) [2]) were 2.03 M⁻¹ s⁻¹, 3.65 M⁻¹ s⁻¹ and 2.85 M⁻¹ s⁻¹, respectively. Besides, on Pro-cathepsin H, the negative-log Ki (pKi) was 4.03.
With `CCOC(=O)[C@H]1[C@H](C(=O)OCC)N1C(=O)C(Cc1ccccc1)NC(=O)OC(C)(C)C` (single isomer, unassigned), the ki/Ki came out at 0.3 M⁻¹ s⁻¹ on Cathepsin B (Bos taurus), 0.267 M⁻¹ s⁻¹ in experiment [1] and 0.7 M⁻¹ s⁻¹ at Papain (Carica papaya) [2].
Regarding `CCOC(=O)C1NC1C(=O)N[C@@H](CC(C)C)C(=O)NCCC(C)C` (some centres undefined), the ki/Ki on Papain (Carica papaya) [2] came out at 3 M⁻¹ s⁻¹.
As to `CCOC(=O)[C@H]1[C@H](C(=O)N[C@@H](CC(C)C)C(=O)OCc2ccccc2)N1C(=O)[C@H](Cc1ccccc1)NC(=O)OC(C)(C)C`, the ki/Ki on Cathepsin B (Bos taurus) stood at 4.28 M⁻¹ s⁻¹; in experiment [1] it was 5.23 M⁻¹ s⁻¹; on Papain (Carica papaya) [2], 3.75 M⁻¹ s⁻¹. Besides, the negative logarithm of the Ki (pKi) at Pro-cathepsin H was 3.86; in [7], 4.38.
With `CCOC(=O)[C@@H]1[C@@H](C(=O)OCC)N1C(=O)[C@H](C)NC(=O)[C@H](Cc1ccccc1)NC(=O)CNC(=O)OCc1ccccc1`, the ki/Ki at Cathepsin B (Bos taurus) turned out to be 7.02 M⁻¹ s⁻¹; in experiment [1], 5.25 M⁻¹ s⁻¹; on Papain (Carica papaya) [2] it was 8.72 M⁻¹ s⁻¹.
As for `CCOC(=O)C1C(C(=O)OCc2ccccc2)N1C(=O)[C@H](Cc1ccccc1)NC(=O)OC(C)(C)C` (some centres undefined), the ki/Ki at Papain (Carica papaya) [2] turned out to be 1.27 M⁻¹ s⁻¹.
Still for that read-out and setting: the value for `CCOC(=O)C1NC1C(=O)N[C@H](CC(C)C)C(=O)NCCC(C)C` (some centres undefined) was 55 M⁻¹ s⁻¹.
